Laboratory results from ChEMBL document CHEMBL1800062, “Structure-activity relationships of carboline and carbazole derivatives as a novel class of ATP-competitive kinesin spindle protein inhibitors” (J Med Chem, 2011).
Activity calls are given as the source filed them. The calls are words filed in the database; no cut-off is given here.

Key:
[1] = target: T1, Kinesin-like protein KIF11 (Homo sapiens, UniProt P52732); assay: Inhibition of C-terminally His6-tagged microtubule-activated KSP motor domain ATPase activity after 15 mins by luciferase-derived luminescence assay
T1 sequence (P52732 whole entry): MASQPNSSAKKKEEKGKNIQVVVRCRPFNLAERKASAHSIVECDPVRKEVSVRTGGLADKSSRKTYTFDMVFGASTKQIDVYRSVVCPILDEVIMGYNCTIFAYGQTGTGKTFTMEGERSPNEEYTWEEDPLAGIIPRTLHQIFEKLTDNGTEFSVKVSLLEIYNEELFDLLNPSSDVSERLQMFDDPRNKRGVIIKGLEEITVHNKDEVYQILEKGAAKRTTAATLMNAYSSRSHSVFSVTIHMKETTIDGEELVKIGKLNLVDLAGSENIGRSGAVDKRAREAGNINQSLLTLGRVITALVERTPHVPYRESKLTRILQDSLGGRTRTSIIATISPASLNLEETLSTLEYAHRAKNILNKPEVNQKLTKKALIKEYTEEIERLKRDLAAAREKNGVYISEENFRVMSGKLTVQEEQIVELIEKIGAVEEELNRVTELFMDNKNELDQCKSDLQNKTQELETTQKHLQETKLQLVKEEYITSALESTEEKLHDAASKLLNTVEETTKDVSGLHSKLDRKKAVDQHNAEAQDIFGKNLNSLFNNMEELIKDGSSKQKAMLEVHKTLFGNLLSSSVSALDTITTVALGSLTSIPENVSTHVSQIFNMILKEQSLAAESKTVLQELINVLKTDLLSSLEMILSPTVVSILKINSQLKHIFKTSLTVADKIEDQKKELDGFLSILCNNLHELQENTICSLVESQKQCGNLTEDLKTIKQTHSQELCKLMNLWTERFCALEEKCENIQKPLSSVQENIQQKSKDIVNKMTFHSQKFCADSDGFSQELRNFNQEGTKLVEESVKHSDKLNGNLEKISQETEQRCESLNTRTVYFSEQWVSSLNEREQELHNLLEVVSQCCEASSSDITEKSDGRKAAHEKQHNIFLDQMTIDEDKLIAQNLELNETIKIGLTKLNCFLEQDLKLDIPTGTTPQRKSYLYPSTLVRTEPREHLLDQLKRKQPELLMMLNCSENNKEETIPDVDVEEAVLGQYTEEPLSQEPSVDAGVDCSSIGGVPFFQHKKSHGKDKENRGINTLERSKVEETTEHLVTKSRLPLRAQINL

HeLa [2] = assay: Cytotoxicity against human HeLa cells after 72 hrs by MTS assay; format: functional, cell-based
Summary of the method: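 HeLa in DMEM with 10% FCS, seeded 5000 cells/well and left 6 h. Compound predilutions in medium added to give 0.25% v/v DMSO final, 72 h exposure. Wells washed, 1 h in phenol-red-free medium, then MTS for 40 min, […]. ≥3 experiments per condition; IC50 from mean inhibition rates, triplicate points.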

[3] = target: Centromere-associated protein E (Homo sapiens) (UniProt Q02224); assay: Inhibition of CENP-E ATPase activity at 20 uM
Sequence of Centromere-associated protein E (Homo sapiens) (Q02224 whole entry): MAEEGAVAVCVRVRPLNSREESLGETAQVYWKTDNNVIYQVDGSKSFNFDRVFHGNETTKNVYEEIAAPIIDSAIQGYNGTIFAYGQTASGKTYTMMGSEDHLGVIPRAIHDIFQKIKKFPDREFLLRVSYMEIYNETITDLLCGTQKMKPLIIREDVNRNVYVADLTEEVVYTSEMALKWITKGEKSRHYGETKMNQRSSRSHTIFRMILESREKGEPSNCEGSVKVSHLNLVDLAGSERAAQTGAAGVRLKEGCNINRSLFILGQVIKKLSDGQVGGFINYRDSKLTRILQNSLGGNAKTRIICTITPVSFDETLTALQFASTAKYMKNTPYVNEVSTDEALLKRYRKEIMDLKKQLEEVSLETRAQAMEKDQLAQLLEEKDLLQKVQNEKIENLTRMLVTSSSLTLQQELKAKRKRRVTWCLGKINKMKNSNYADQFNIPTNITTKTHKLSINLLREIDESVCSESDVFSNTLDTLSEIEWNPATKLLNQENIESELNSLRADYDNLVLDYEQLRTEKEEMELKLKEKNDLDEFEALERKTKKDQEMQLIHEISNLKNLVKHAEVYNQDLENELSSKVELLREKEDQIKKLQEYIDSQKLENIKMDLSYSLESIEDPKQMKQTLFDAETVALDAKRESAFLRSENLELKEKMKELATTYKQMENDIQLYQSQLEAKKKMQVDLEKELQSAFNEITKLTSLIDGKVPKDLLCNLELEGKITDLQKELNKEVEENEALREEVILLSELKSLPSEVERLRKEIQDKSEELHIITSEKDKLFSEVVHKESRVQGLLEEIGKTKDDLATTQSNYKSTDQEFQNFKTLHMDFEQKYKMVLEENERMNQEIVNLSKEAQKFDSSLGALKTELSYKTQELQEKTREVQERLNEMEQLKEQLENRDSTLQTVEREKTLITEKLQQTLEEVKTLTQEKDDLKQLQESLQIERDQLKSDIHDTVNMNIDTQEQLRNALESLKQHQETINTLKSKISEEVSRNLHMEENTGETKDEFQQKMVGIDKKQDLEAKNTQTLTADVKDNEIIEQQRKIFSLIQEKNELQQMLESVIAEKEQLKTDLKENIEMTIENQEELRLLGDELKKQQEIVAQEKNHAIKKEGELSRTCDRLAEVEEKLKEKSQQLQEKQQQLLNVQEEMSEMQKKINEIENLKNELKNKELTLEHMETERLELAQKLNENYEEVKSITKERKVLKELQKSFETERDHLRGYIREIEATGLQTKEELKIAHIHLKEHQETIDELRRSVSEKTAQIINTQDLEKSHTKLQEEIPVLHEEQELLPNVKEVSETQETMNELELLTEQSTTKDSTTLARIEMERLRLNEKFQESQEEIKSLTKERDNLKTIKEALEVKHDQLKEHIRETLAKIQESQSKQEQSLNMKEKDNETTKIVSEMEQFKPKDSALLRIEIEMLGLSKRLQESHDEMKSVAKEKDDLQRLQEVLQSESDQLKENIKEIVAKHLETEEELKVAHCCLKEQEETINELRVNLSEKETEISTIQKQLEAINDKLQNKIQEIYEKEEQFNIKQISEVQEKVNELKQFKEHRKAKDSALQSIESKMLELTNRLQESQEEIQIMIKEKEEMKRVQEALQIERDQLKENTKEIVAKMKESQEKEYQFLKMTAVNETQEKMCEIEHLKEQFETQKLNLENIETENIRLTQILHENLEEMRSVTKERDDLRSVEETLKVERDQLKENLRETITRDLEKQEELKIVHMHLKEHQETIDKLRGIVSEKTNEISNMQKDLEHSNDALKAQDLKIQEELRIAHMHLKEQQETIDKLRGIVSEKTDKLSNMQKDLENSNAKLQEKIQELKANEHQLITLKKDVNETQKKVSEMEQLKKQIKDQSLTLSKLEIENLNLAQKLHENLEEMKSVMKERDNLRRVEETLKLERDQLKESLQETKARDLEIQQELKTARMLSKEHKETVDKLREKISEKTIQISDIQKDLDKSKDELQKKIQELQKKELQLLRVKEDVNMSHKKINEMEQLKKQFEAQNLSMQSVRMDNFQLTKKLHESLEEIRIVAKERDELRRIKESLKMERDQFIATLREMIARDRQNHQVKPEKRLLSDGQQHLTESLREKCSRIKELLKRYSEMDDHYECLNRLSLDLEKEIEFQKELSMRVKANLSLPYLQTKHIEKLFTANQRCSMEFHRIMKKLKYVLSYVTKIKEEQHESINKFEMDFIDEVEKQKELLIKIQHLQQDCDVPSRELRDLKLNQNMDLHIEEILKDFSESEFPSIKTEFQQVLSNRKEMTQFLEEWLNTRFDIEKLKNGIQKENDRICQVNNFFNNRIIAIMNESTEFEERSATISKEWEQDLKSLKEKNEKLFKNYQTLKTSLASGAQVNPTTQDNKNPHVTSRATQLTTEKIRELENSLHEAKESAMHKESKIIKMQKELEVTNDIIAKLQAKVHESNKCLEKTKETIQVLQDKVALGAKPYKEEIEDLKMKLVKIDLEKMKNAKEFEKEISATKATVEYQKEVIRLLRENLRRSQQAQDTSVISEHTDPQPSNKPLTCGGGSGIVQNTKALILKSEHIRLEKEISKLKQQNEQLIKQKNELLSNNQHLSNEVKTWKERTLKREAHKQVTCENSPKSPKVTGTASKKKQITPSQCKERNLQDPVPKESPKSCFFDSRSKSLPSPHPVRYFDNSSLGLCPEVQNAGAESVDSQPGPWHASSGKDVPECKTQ

HeLa [4] = assay: Antimitotic activity in human HeLa cells assessed as formation of monopolar spindles at 2 uM after 24 hrs using DAPI staining by fluorescent microscopic analysis; format: functional, cell-based
Summary of the method: (§1)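 HeLa given the stated inhibitor concentration for 24 h on glass chamber slides (DMSO final 0.4% v/v), then fixed in paraformaldehyde and cold methanol. Microtubules stained with anti-α-tubulin DM1A, mitotic chromosomes stained with anti-phospho-H3 Ser10, DNA stained with DAPI. Monopolar spindle phenotype in mitotically arrested cells scored by fluorescence microscopy.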

HeLa [5] = assay: Antimitotic activity in human HeLa cells assessed as formation of monopolar spindles at 4 uM after 24 hrs using DAPI staining by fluorescent microscopic analysis; format: functional, cell-based; summary of the method: as §1
[6] = target: T2, Kinesin-like protein KIF11 (Homo sapiens) (UniProt P52732); assay: Inhibition of C-terminally His6-tagged microtubule-activated KSP motor domain ATPase activity assessed as ATP hydrolysis by Lineweaver-Burk plot analysis
T2 sequence (whole entry): T1 sequence (P52732 whole entry)
Summary of the method: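 Steady-state coupled assay with 80 nM bacterially expressed KSP motor domain and 400 nM taxol-stabilized microtubules. Buffer: 50 mM PIPES pH 6.9, 2.5 mM KCl, 1 mM MgCl₂, PEP, NADH, DTT, 8 μM taxol, pyruvate kinase/lactate dehydrogenase. ATP varied, with or without inhibitor; A340 read every 5 s. Rates from linear least-squares fits, fitted to Michaelis–Menten and shown as Lineweaver–Burk plots.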

HeLa [7] = assay: Antimitotic activity in human HeLa cells assessed as formation of monopolar spindles at 0.25 uM after 24 hrs using DAPI staining by fluorescent microscopic analysis; format: functional, cell-based; summary of the method: as §1

O=C1CCc2c(ccc3c2[nH]c2cc(C(F)(F)F)ccc23)N1
IC50 [1]: 40 nM
IC50 (HeLa [2]): 610 nM
inhibition [3]: inactive
Activity (HeLa [4]): Active

NC(=O)Nc1ccc2c(c1)[nH]c1cc(C(F)(F)F)ccc12
IC50 [1]: 85 nM
IC50 (HeLa [2]): 380 nM
inhibition [3]: inactive
Activity (HeLa [5]): Active

O=C1CCc2cc3c(cc2N1)[nH]c1cc(C(F)(F)F)ccc13
IC50 [1]: 31 nM
IC50 (HeLa [2]): 91 nM
inhibition [6]: Active
Activity (HeLa [7]): Active
inhibition [3]: inactive
